# Measurements: paper PMC3625064 (Molecular cell, 2012)
# Changes are numbered by the printed parent chain. Names may count otherwise. “Also recorded” adds a separate entry of the source. No end group written: not given here.
# T1: LSD2 (Homo sapiens, UniProt Q8NB78)
# T1 sequence (Q8NB78 1-822): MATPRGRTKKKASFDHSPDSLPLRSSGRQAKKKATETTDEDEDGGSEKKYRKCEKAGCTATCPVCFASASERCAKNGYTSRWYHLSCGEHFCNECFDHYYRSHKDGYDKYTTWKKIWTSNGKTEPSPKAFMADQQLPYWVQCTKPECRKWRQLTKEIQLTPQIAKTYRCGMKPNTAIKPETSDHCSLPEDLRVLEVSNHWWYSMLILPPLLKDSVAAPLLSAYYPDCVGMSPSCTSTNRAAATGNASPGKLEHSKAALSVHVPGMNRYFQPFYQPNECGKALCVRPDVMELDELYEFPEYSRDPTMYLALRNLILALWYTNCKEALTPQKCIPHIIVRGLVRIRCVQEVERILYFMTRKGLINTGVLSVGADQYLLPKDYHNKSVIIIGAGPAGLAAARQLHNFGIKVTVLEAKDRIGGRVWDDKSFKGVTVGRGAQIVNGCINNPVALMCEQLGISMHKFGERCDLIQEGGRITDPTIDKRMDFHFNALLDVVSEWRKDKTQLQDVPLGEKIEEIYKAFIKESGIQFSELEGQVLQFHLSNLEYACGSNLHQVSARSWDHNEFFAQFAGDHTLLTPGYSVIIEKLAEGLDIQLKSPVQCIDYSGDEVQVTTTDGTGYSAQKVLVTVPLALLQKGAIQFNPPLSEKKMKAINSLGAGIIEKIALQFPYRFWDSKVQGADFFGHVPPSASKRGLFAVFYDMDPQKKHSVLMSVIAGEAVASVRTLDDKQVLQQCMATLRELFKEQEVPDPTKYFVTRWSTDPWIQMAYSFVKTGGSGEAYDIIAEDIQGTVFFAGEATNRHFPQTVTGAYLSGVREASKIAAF
# T2: LSD2 used for isothermal titration calorimetry (human, UniProt Q8NB78 1-822)
# T2 sequence (looked up): T1 sequence (Q8NB78 1-822)
# T3: LSD2 (residues 51–822), as crystallised with NPAC (human, UniProt Q8NB78 51-822)
# T3 sequence: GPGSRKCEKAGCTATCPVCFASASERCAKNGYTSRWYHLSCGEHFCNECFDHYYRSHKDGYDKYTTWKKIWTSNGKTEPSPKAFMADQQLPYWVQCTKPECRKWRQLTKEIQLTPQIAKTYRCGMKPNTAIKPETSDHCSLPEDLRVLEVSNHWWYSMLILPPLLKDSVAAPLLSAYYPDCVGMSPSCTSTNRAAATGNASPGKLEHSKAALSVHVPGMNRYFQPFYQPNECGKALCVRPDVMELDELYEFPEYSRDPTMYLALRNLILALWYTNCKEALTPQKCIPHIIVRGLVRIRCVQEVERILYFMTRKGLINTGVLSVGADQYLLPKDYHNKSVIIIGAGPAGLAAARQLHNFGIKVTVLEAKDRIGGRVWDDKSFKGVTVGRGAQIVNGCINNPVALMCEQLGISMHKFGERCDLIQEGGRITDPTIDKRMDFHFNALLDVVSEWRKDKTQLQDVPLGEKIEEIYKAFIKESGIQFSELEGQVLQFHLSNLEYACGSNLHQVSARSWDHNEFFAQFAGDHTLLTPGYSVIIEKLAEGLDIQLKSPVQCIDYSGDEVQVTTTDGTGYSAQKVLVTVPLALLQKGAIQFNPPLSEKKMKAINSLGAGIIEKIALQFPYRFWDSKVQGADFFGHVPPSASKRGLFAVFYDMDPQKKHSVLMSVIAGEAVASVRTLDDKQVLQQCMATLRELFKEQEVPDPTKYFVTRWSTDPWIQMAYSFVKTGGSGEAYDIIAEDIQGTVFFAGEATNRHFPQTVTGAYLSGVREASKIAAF
# B1: NP.d3: truncation protein containing the linker region, residues 152–252; GST-tagged (protein)
# chain: SERGSKSPLKRAQEQSPRKRGRPPKDEKDLTIPESSTVKGMMAGPMAAFKWQPTASEPVKDADPHFHHFLLSQTEKPAVCYQAITKKLKICEEETGSTSIQ
# modifications: left off: GST, end not stated, kept
# B2: NPAC linker region (amino acids 152–268), as crystallised with LSD2 (domain or fragment, UniProt Q49A26 152-268, looked up)
# chain: SERGSKSPLKRAQEQSPRKRGRPPKDEKDLTIPESSTVKGMMAGPMAAFKWQPTASEPVKDADPHFHHFLLSQTEKPAVCYQAITKKLKICEEETGSTSIQAADSTAVNGSITPTDK
# B3: NPAC: NPAC/GLYR1 (UniProtKB/Swiss-Prot ID: Q49A26), contains PWWP domain, AT-hook motif, and dehydrogenase domain (protein, UniProt Q49A26 1-553, looked up)
# Cytokine-like nuclear factor …: MAAVSLRLGDLVWGKLGRYPPWPGKIVNPPKDLKKPRGKKCFFVKFFGTEDHAWIKVEQLKPYHAHKEEMIKINKGKRFQQAVDAVEEFLRRAKGKDQTSSHNSSDDKNRRNSSEERSRPNSGDEKRKLSLSEGKVKKNMGEGKKRVSSGSSERGSKSPLKRAQEQSPRKRGRPPKDEKDLTIPESSTVKGMMAGPMAAFKWQPTASEPVKDADPHFHHFLLSQTEKPAVCYQAITKKLKICEEETGSTSIQAADSTAVNGSITPTDKKIGFLGLGLMGSGIVSNLLKMGHTVTVWNRTAEKCDLFIQEGARLGRTPAEVVSTCDITFACVSDPKAAKDLVLGPSGVLQGIRPGKCYVDMSTVDADTVTELAQVIVSRGGRFLEAPVSGNQQLSNDGMLVILAAGDRGLYEDCSSCFQAMGKTSFFLGEVGNAAKMMLIVNMVQGSFMATIAEGLTLAQVTGQSQQTLLDILNQGQLASIFLDQKCQNILQGNFKPDFYLKYIQKDLRLAIALGDAVNHPTPMAAAANEVYKRAKALDQSDNDMSAVYRAYIH
# modifications: His tag
# B4: NPAC F217A protein: full-length F217A NPAC protein (protein, UniProt Q49A26 1-553, looked up, variant F217A)
# chain: B3 Cytokine-like nuclear factor … with F217A
# modifications: full-length
# How the values were obtained:
# LSD2 [1] = target: T1, LSD2; assay: H3K4me2 peptide; format: biochemical; conditions: 50 μM H3K4me2 peptide (1–21), 50 mM Tris-HCl pH 8.5, 50 mM KCl, 5 mM MgCl2, 5% glycerol, 37°C, 30 min; MALDI-TOF MS
# In short: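 Purified LSD2, full-length or truncated (residues 51–822), incubated with NPAC-derived peptides or proteins and 50 μM H3K4me2 peptide (residues 1–21, >95% pure by HPLC and MS) in 50 mM Tris-HCl pH 8.5, 50 mM KCl, 5 mM MgCl2, 5% glycerol, 37°C, 30 min. Products desalted on C18 tips; MALDI-TOF MS at constant laser intensity across samples.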
# LSD2 [2] = target: T1, LSD2; assay: nucleosome demethylation assay, stimulation; format: biochemical
# LSD2 [3] = target: T1, LSD2; assay: GST pull-down of His-LSD2; format: binding; conditions: GST pull-down of purified His-LSD2, SDS-PAGE, Coomassie blue staining
# In short: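 GST and GST-tagged wild-type or mutant NPAC proteins (linker-region and binding-site mutants) were used to pull down purified His-LSD2. His-LSD2 in input and bound fractions was resolved by SDS-PAGE and stained with Coomassie blue.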
# [4] = target: T2, LSD2 used for isothermal titration …; assay: ITC
# [5] = target: T3, LSD2 (residues 51–822), as crystallised …; assay: crystal structure
# [6] = system: LSD2 histone demethylation in U2OS cells; assay: immunofluorescence of histone marks in U2OS cells coexpressing LSD2 and NPAC; format: cell-based; conditions: coexpression of NPAC and LSD2; Figure S1D and data not shown
# In short: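 U2OS cells were transiently transfected with GFP-LSD2 alone or together with NPAC. Histone methylation marks were then detected by immunofluorescence with DAPI as DNA counterstain. Cells expressing similar levels of GFP-LSD2 were compared.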
# LSD2 [7] = target: T1, LSD2; assay: shorter H3K4me2 peptide; format: biochemical; conditions: H3K4me2 peptide (residues 1–15) as substrate; Figures S6A and S6B
# In short: (§1)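 Purified LSD2 (full-length or residues 51–822) was incubated with NPAC-derived peptides or proteins and an H3K4me2 peptide substrate. Products were desalted on C18 tips and analysed by MALDI-TOF MS at constant laser intensity for me1/me2 masses.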
# nucleosomal H3K4me2 = assay: nucleosome demethylation assay, demethylase activity toward nucleosomal H3K4me2; format: biochemical; conditions: recombinant NPAC, or NPAC complex purified from HeLa cells via TAP; immunoblot
# In short: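 Nucleosomes purified from HeLa cells were incubated with tandem-affinity-purified NPAC or LSD2 complexes from HeLa cells, with or without added recombinant NPAC. H3K4 demethylation was assessed by SDS-PAGE and immunoblot with methylation-specific histone H3 antibodies.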
# LSD1 = assay: nucleosome demethylation by LSD1, stimulation by NPAC; format: biochemical, human; conditions: nucleosomes; Figure S1B
# LSD2 [8] = target: T1, LSD2; assay: longer H3K4me2 peptide; format: biochemical; conditions: H3K4me2 peptide (1–44) as substrate; Figure S6C
# In short: as §1
molecule,measurement,setting,value
DPHAHHFLLSQT [NP.M6],cofactor activity for LSD2 with H3K4me2 peptide (residues 1–21) as substrate,LSD2 [1],"but not the F217A mutant, can stimulate LSD2-mediated demethylation of H3K4me2 peptides; also recorded: These results were further confirmed in demethylation assays using H3K4me2 peptide substrate (residues 1–21)"
DPHFHHFLLSQT [NP.WT],cofactor activity stimulating LSD2 demethylation of nucleosomes and synthetic histone peptides (summary),"LSD2 [2]; independent of PWWP module, discussion",robust cofactor activity
same,cofactor activity for LSD2 with H3K4me2 peptide (residues 1–21) as substrate,LSD2 [1],can stimulate LSD2-mediated demethylation of H3K4me2 peptides
B1,LSD2 binding / interaction,LSD2 [3],capable of directly interacting with LSD2
same,LSD2 binding / interaction,LSD2 [3]; listed as linker region of NPAC,sufficient for LSD2 binding
same,cofactor activity for LSD2 with H3K4me2 peptide (residues 1–21) as substrate,LSD2 [1],strong cofactor activity for LSD2
"DPHFHHFLLSQT (peptide, UniProt Q49A26 214-225, looked up) [wild-type NPAC dodecapeptide (residues 214–225)]",Kd,[4],920 ± 80 nM
"DPHAHHFLLSQT (peptide, UniProt Q49A26 214-225, looked up) [NPAC dodecapeptide (residues 214–225) F217A]",Kd,[4],930 ± 70 nM
B2,binding result,[5],binds
B3,change of H3K9me2 and other histone marks,[6],no detectable changes
same,cofactor activity with shorter H3K4me2 peptide (residues 1–15),LSD2 [7],did not detect NPAC cofactor activity
same,histone demethylase activity toward nucleosomes,nucleosomal H3K4me2,possesses no demethylase activity
same,stimulatory effect on nucleosome demethylation by LSD1,LSD1,no stimulatory effect
B4,stimulation of LSD2 demethylation of the longer H3K4me2 peptide (1–44),LSD2 [8],very weak or undetectable
same,"cofactor activity of full-length NPAC protein, more NPAC and LSD2 proteins","LSD2 [2]; nucleosome demethylation, more NPAC and LSD2 proteins used, Figure S6E",residual stimulatory activity
